Measurements reported in ChEMBL document CHEMBL4477183, “Antimicrobial Peptide from the Wild Bee Hylaeus signatus Venom and Its Analogues: Structure-Activity Study and Synergistic Effect with Antibiotics” (J Nat Prod, 2016).

Assays:
Candida albicans = assay: Antifungal activity against Candida albicans assessed as reduction in fungal growth after 20 hrs by […]; assay type: functional
Procedure, shortened: (§1)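 Broth microdilution in LB (YPG for C. albicans) with 2-fold serial dilutions, final 0.1–100 μM. Mid-log cells grown 3–5 h at 37 °C were added at about 5 × 10^5 cfu/mL, then incubated 20 h at 37 °C with shaking. A540 was read every 15 min to build growth curves. Medium with cells served as growth control; at least three runs in duplicate.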

[1] = tested on: Staphylococcus epidermidis; assay: Antimicrobial activity against Staphylococcus epidermidis assessed as reduction in bacterial growth after 20 hrs by broth microdilution assay
Micrococcus luteus = assay: Antimicrobial activity against Micrococcus luteus assessed as reduction in bacterial growth after 20 hrs by […]; assay type: functional; procedure, shortened: as §1
Escherichia coli = assay: Antimicrobial activity against Escherichia coli assessed as reduction in bacterial growth after 20 hrs by […]; assay type: functional; procedure, shortened: as §1
[2] = Hemolytic activity in human type RBC after 1 hr; assay type: ADME, cell-based, Erythrocyte; conditions: red blood cells (erythrocytes), read-out: LC50
Procedure, shortened: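 Peptides at 2.5–400 μM were incubated with a 4% suspension of human erythrocytes in physiological solution for 1 h at 37 °C, then centrifuged at 250g for 5 min; supernatant A540 was read. Saline-treated cells gave 0% lysis and 0.2% Triton X-100 gave 100%. LC50 is the concentration lysing 50% of cells; duplicates in at least two independent experiments.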

Pseudomonas aeruginosa [3] = assay: Antimicrobial activity against Pseudomonas aeruginosa clinical isolates assessed as reduction in bacterial growth after 20 hrs by […]; assay type: functional; procedure, shortened: as §1
Bacillus subtilis = assay: Antimicrobial activity against Bacillus subtilis assessed as reduction in bacterial growth after 20 hrs by […]; assay type: functional; procedure, shortened: as §1
Pseudomonas aeruginosa [4] = assay: Antimicrobial activity against Pseudomonas aeruginosa 5482 assessed as reduction in bacterial growth after 20 hrs […]; assay type: functional; conditions: Pseudomonas aeruginosa, 5482, 20 h; procedure, shortened: as §1
Staphylococcus aureus [5] = assay: Antimicrobial activity against Staphylococcus aureus clinical isolates from Liberec regional hospital assessed as reduction in bacterial growth after 20 hrs by broth microdilution assay
Staphylococcus aureus [6] = assay: Antimicrobial activity against Staphylococcus aureus clinical isolates from university hospital in Motol assessed as reduction in bacterial growth after 20 hrs by drop diffusion test; assay type: functional
Staphylococcus aureus [7] = assay: Antimicrobial activity against Staphylococcus aureus 6271 assessed as reduction in bacterial growth after 20 hrs by broth microdilution assay; conditions: Staphylococcus aureus, 6271, 20 h
Pseudomonas aeruginosa [8] = assay: Antimicrobial activity against Pseudomonas aeruginosa clinical isolates assessed as FIC index in presence of tetracycline after 20 hrs by drop diffusion test; assay type: functional
Pseudomonas aeruginosa [9] = assay: Antimicrobial activity against Pseudomonas aeruginosa clinical isolates assessed as FIC index in presence of rifampicin after 20 hrs by drop diffusion test; assay type: functional
Staphylococcus aureus [10] = assay: Antimicrobial activity against Staphylococcus aureus clinical isolates assessed as FIC index in presence of amoxicillin after 20 hrs by drop diffusion test; assay type: functional

Substance: H-GIMISLMKKLAAHIAK-NH2
- MIC (Candida albicans): 12 µM
- MIC [1]: 8.8 µM
- MIC (Micrococcus luteus): ≤ 3 µM
- MIC (Escherichia coli): 12 µM
- HC50 at 1 h [2]: 320 µM
- MIC (Pseudomonas aeruginosa [3]): > 100 µM
- MIC (Bacillus subtilis): ≤ 7 µM
- MIC (Pseudomonas aeruginosa [4]): 47 µM
- MIC (Staphylococcus aureus [5]): 35 µM
- MIC (Staphylococcus aureus [6]): 65 µM
- MIC (Staphylococcus aureus [7]): 43 µM

Substance: H-GIMSSLMKKLAAHIAK-NH2
- MIC (Candida albicans): 18 µM
- MIC [1]: 13 µM
- fractional inhibitory concentration index (FICI) (Pseudomonas aeruginosa [8]): 0.56
- MIC (Micrococcus luteus): ≤ 3 µM
- fractional inhibitory concentration index (FICI) (Pseudomonas aeruginosa [9]): 0.26
- MIC (Escherichia coli): 15 µM
- HC50 at 1 h [2]: > 400 µM
- MIC (Pseudomonas aeruginosa [3]): 68 µM
- MIC (Bacillus subtilis): ≤ 7 µM
- MIC (Pseudomonas aeruginosa [4]): 20 µM
- MIC (Staphylococcus aureus [5]): 53 µM
- MIC (Staphylococcus aureus [6]): 64 µM
- MIC (Staphylococcus aureus [7]): 63 µM

Substance: H-GIMSSLMKKLAAHIKK-NH2
- MIC (Candida albicans): 5 µM
- MIC [1]: 11 µM
- MIC (Micrococcus luteus): ≤ 3 µM
- MIC (Escherichia coli): 20 µM
- HC50 at 1 h [2]: > 400 µM
- MIC (Pseudomonas aeruginosa [3]): 46 µM
- MIC (Bacillus subtilis): ≤ 7 µM
- MIC (Pseudomonas aeruginosa [4]): 23 µM
- MIC (Staphylococcus aureus [5]): 77 µM
- MIC (Staphylococcus aureus [6]): 90 µM
- MIC (Staphylococcus aureus [7]): 85 µM

Substance: H-GIMSSLMKKLAAIIAK-NH2
- MIC (Candida albicans): 8.4 µM
- MIC [1]: 5 µM
- fractional inhibitory concentration index (FICI) (Pseudomonas aeruginosa [8]): 0.76
- MIC (Micrococcus luteus): ≤ 3 µM
- fractional inhibitory concentration index (FICI) (Pseudomonas aeruginosa [9]): 0.51
- MIC (Escherichia coli): 3.6 µM
- HC50 at 1 h [2]: 93 µM
- MIC (Pseudomonas aeruginosa [3]): 17 µM
- MIC (Bacillus subtilis): ≤ 7 µM
- MIC (Pseudomonas aeruginosa [4]): 8 µM
- MIC (Staphylococcus aureus [5]): 10 µM
- MIC (Staphylococcus aureus [6]): 10 µM
- fractional inhibitory concentration index (FICI) (Staphylococcus aureus [10]): 0.56
- MIC (Staphylococcus aureus [7]): 7.2 µM

Substance: H-GIMSSLMKKLAKHIAK-NH2
- MIC (Candida albicans): 14 µM
- MIC [1]: 6.2 µM
- fractional inhibitory concentration index (FICI) (Pseudomonas aeruginosa [8]): 0.54
- MIC (Micrococcus luteus): ≤ 3 µM
- fractional inhibitory concentration index (FICI) (Pseudomonas aeruginosa [9]): 0.25
- MIC (Escherichia coli): 15 µM
- HC50 at 1 h [2]: > 400 µM
- MIC (Pseudomonas aeruginosa [3]): 20 µM
- MIC (Bacillus subtilis): ≤ 7 µM
- MIC (Pseudomonas aeruginosa [4]): 7.9 µM
- MIC (Staphylococcus aureus [5]): 35 µM
- MIC (Staphylococcus aureus [6]): 63 µM
- fractional inhibitory concentration index (FICI) (Staphylococcus aureus [10]): 0.31
- MIC (Staphylococcus aureus [7]): 63 µM

Substance: H-GIMSSLMKKLAKIIAK-NH2
- MIC (Candida albicans): 11 µM
- MIC [1]: 5 µM
- fractional inhibitory concentration index (FICI) (Pseudomonas aeruginosa [8]): 0.79
- MIC (Micrococcus luteus): ≤ 3 µM
- fractional inhibitory concentration index (FICI) (Pseudomonas aeruginosa [9]): 0.43
- MIC (Escherichia coli): 3.7 µM
- HC50 at 1 h [2]: 88 µM
- MIC (Pseudomonas aeruginosa [3]): 9.3 µM
- MIC (Bacillus subtilis): ≤ 7 µM
- MIC (Pseudomonas aeruginosa [4]): 4.5 µM
- MIC (Staphylococcus aureus [5]): 5.2 µM
- MIC (Staphylococcus aureus [6]): 10 µM
- fractional inhibitory concentration index (FICI) (Staphylococcus aureus [10]): 0.5
- MIC (Staphylococcus aureus [7]): 9 µM

Substance: H-GIMSSLMKKLAKIIKK-NH2
- MIC (Candida albicans): 7.6 µM
- MIC [1]: 2.9 µM
- fractional inhibitory concentration index (FICI) (Pseudomonas aeruginosa [8]): 0.54
- MIC (Micrococcus luteus): ≤ 3 µM
- fractional inhibitory concentration index (FICI) (Pseudomonas aeruginosa [9]): 0.42
- MIC (Escherichia coli): 15 µM
- HC50 at 1 h [2]: > 400 µM
- MIC (Pseudomonas aeruginosa [3]): 10 µM
- MIC (Bacillus subtilis): ≤ 7 µM
- MIC (Pseudomonas aeruginosa [4]): 5.2 µM
- MIC (Staphylococcus aureus [5]): 8.6 µM
- MIC (Staphylococcus aureus [6]): 17 µM
- fractional inhibitory concentration index (FICI) (Staphylococcus aureus [10]): 0.38
- MIC (Staphylococcus aureus [7]): 33 µM

Substance: H-GIMSSLMKKLKAHIAK-NH2
- MIC (Candida albicans): 23 µM
- MIC [1]: 16 µM
- fractional inhibitory concentration index (FICI) (Pseudomonas aeruginosa [8]): 0.31
- MIC (Micrococcus luteus): ≤ 3 µM
- fractional inhibitory concentration index (FICI) (Pseudomonas aeruginosa [9]): 0.21
- MIC (Escherichia coli): 30 µM
- HC50 at 1 h [2]: > 400 µM
- MIC (Pseudomonas aeruginosa [3]): 47 µM
- MIC (Bacillus subtilis): ≤ 7 µM
- MIC (Pseudomonas aeruginosa [4]): 26 µM
- MIC (Staphylococcus aureus [5]): > 100 µM
- MIC (Staphylococcus aureus [6]): > 100 µM
- MIC (Staphylococcus aureus [7]): > 100 µM

Substance: H-GIMSSLMKKLKKHIAK-NH2
- MIC (Candida albicans): 12 µM
- MIC [1]: 10 µM
- fractional inhibitory concentration index (FICI) (Pseudomonas aeruginosa [8]): 0.39
- MIC (Micrococcus luteus): ≤ 3 µM
- fractional inhibitory concentration index (FICI) (Pseudomonas aeruginosa [9]): 0.23
- MIC (Escherichia coli): 26 µM
- HC50 at 1 h [2]: > 400 µM
- MIC (Pseudomonas aeruginosa [3]): 17 µM
- MIC (Bacillus subtilis): ≤ 7 µM
- MIC (Pseudomonas aeruginosa [4]): 6.4 µM
- MIC (Staphylococcus aureus [5]): > 100 µM
- MIC (Staphylococcus aureus [6]): > 100 µM
- MIC (Staphylococcus aureus [7]): > 100 µM
